Data from ChEMBL document CHEMBL4138225, “Development of novel anti-filarial agents using carbamo(dithioperoxo)thioate derivatives” (Eur J Med Chem, 2018).
In brackets after ≈: the same amount, converted by molar mass. Activity calls are given as the source filed them. No cut-off for these calls is given here.

What was measured:
Setaria cervi [1] = assay: Antifilarial activity against Setaria cervi microfilariae after 24 hrs by MTT assay; type: functional
Outline: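 Bovine S. cervi microfilariae incubated with compounds (DMSO-dissolved) in RPMI-1640 + 10% FBS, 5% CO2, 24 h. Worms washed in PBS; ~1×10^3 suspended in 0.3 ml MTT 0.25 mg/ml, 37 °C 2 h in dark. Formazan dissolved in DMSO, absorbance at 595 nm. Percent inhibition computed; LC50 fitted; ≥4 repeats, mean ± SE.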

Setaria cervi [2] = assay: Antifilarial activity against Setaria cervi microfilariae assessed as reduction in worm movement measured every 6 hrs up to 24 hrs by microscopy; type: functional, organism-based
Outline: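 About 1×10^5 S. cervi mf per well in RPMI-1640 with 10% FBS at 5% CO2, given a dose series. Motility checked by microscope every 6 h up to 24 h and scored 4 (highly motile) down to 0 (dead). IC50 and MIC calculated from scores; three experiments in triplicate, mean ± SE.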

Setaria cervi [3] = assay: Antifilarial activity against Setaria cervi adult after 24 hrs by MTT assay; type: functional, organism-based
Outline: (§1)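 S. cervi mf or adults cultured in RPMI-1640 with 10% FBS, 5% CO2, 24 h with compounds dissolved in DMSO. Worms washed in PBS, ~1×10^3 put in 0.25 mg/ml MTT for 2 h at 37 °C in the dark. Formazan dissolved in DMSO, A595. Percent inhibition computed, LC50 fitted; at least four repeats, mean ± SE.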

Setaria cervi [4] = assay: Antifilarial activity against Setaria cervi oocytes after 24 hrs by MTT assay; type: functional, organism-based
Setaria cervi [5] = assay: Antifilarial activity against Setaria cervi microfilariae after 3 hrs by trypan blue exclusion assay; type: functional, organism-based
Outline: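 After treatment, the culture was mixed and 100 μL holding parasites moved into fresh medium and put back in the CO2 incubator. Viability read by trypan blue staining, dead worms blue. Viability % = live / total microfilariae.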

Setaria cervi [6] = assay: Antifilarial activity against Setaria cervi adult after 3 hrs by trypan blue exclusion assay; type: functional, organism-based
Setaria cervi [7] = assay: Induction of reactive oxygen species generation in Setaria cervi microfilariae at 1 to 10 uM by NBT assay; type: functional, organism-based
Outline: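 Treated mf or adults pelleted at 7500 rpm, washed in PBS (50 mM, pH 7.0), then incubated in 2% NBT for 2 h at 37 °C. Washed in PBS and methanol, formazan dissolved in 2M KOH/DMSO for 10–15 min at room temperature, absorbance read at 620 nm.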

Setaria cervi [8] = assay: Induction of chromatin condensation in Setaria cervi microfilariae by Hoechst 33342 staining-based […] microscopic analysis; type: functional, organism-based
Outline: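 Treated mf washed in PBS (pH 7.2), fixed in paraformaldehyde and stained 5 min with 1 mg/mL Hoechst 33342. Mounted on poly-L-lysine slides and imaged by fluorescence microscopy at […].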

Setaria cervi [9] = assay: Antifilarial activity against Setaria cervi microfilaria forms after 24 hrs by MTT assay; type: functional, organism-based; outline: as §1
Setaria cervi [10] = assay: Antifilarial activity against Setaria cervi microfilariae after 3 hrs

| Structure (SMILES) | LC50 (Setaria cervi [1]) [µg/mL] | IC50 (Setaria cervi [2]) [µg/mL] | MIC (Setaria cervi [2]) [µg/mL] | Activity (Setaria cervi [1]) | Activity (Setaria cervi [3]) | Activity (Setaria cervi [4]) | Activity (Setaria cervi [5]) | Activity (Setaria cervi [6]) | Activity (Setaria cervi [7]) | Activity (Setaria cervi [8]) | Activity (Setaria cervi [9]) | IC50 (Setaria cervi [10]) [µg/mL] |
| --- | --- | --- | --- | --- | --- | --- | --- | --- | --- | --- | --- | --- |
| S=C(SSc1ncccn1)N1CCc2ccccc2C1 | 124 (≈ 389 µM) | 31.1 (≈ 97.3 µM) | 10.4 (≈ 32.4 µM) | – | – | – | – | – | – | – | – | – |
| Cc1ccc(SSC(=S)N2CCOCC2)cc1 | 79.6 (≈ 279 µM) | 19.9 (≈ 69.7 µM) | 6.63 (≈ 23.2 µM) | – | – | – | – | – | – | – | – | – |
| Cc1ccc(SSC(=S)N2CCCC2)cc1 | 94.3 (≈ 350 µM) | 23.6 (≈ 87.5 µM) | 7.86 (≈ 29.2 µM) | – | – | – | – | – | – | – | – | – |
| S=C(SSc1cccc2ccccc12)N1CCCCC1 | 6.49 (≈ 20.3 µM) | 2.15 (≈ 6.73 µM) | 0.583 (≈ 1.82 µM) | Dose-dependent effect | Dose-dependent effect | Active | Dose-dependent effect | Dose-dependent effect | Active | Active | Active | 2.15 (≈ 6.73 µM) |
| S=C(SSc1cccc2ccccc12)N1CCOCC1 | 88.9 (≈ 277 µM) | 22.2 (≈ 69.1 µM) | 7.41 (≈ 23 µM) | – | – | – | – | – | – | – | – | – |
| Cc1ccc(SSC(=S)N2CCc3ccccc3C2)cc1 | 128 (≈ 388 µM) | 32.1 (≈ 96.9 µM) | 10.7 (≈ 32.3 µM) | – | – | – | – | – | – | – | – | – |
| Cc1ccc(SSC(=S)N2CCC(Cc3ccccc3)CC2)cc1 | 22.5 (≈ 60.3 µM) | 19.6 (≈ 52.6 µM) | 1.22 (≈ 3.27 µM) | – | – | – | – | – | – | – | – | – |
| COc1ccc(SSC(=S)N2CCOCC2)cc1 | 80.3 (≈ 266 µM) | 20.1 (≈ 66.6 µM) | 6.69 (≈ 22.2 µM) | – | – | – | – | – | – | – | – | – |
| S=C(SSc1ncccn1)N1CCC(Cc2ccccc2)CC1 | 240 (≈ 663 µM) | 59.9 (≈ 166 µM) | 20 (≈ 55.2 µM) | – | – | – | – | – | – | – | – | – |
| S=C(SSc1ncccn1)N1CCOCC1 | 6.17 (≈ 22.6 µM) | 5.5 (≈ 20.1 µM) | 0.97 (≈ 3.55 µM) | Dose-dependent effect | Dose-dependent effect | Active | Dose-dependent effect | Dose-dependent effect | – | Active | Active | 5.5 (≈ 20.1 µM) |
| COc1ccc(SSC(=S)N2CCCC2)cc1 | 97 (≈ 340 µM) | 24.2 (≈ 85 µM) | 8.08 (≈ 28.3 µM) | – | – | – | – | – | – | – | – | – |
